# Reference: ChEMBL document CHEMBL3232972, “Synthesis and biological evaluation of some novel pyrido[1,2-a]pyrimidin-4-ones as antimalarial agents” (Eur J Med Chem, 2014)
# Columns and labels:
# [1] = test system: Plasmodium falciparum; experiment: Antimalarial activity against erythrocytic stages of chloroquine-sensitive Plasmodium falciparum 3D7 infected in human O-positive erythrocytes after 48 hrs by SYBR Green-I fluorescence-based method; format: functional, organism-based; conditions: 3D7, 48 h
# [2] = Selectivity index, ratio for IC50 for human HuH7 cells to IC50 for erythrocytic stages of chloroquine-sensitive Plasmodium falciparum 3D7; format: functional, Huh-7
# [3] = Cytotoxicity against human HuH7 cells after 24 hrs by MTT assay; format: cell-based; conditions: Huh-7, 24 h
# Summary of the method: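 Huh-7 cells in DMEM with 10% FBS and gentamicin, seeded at 10⁴ cells per well and left overnight. Compounds added for 24 h at 37 °C, 5% CO2, with 10% DMSO as positive control. MTT added for a further 3 h. Formazan dissolved in DMSO after centrifugation, read at 570 nm. IC50 from dose-response curves.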
IC50 [1],Structure (SMILES),Ratio IC50 [2],IC50 [3]
> 100 µM,O=C(Nc1cnc2ccc(Cl)cn2c1=O)OCc1cccnc1,,
> 100 µM,NC(=O)[C@H](Cc1ccccc1)NC(=O)Nc1cnc2ccccn2c1=O,,
> 100 µM,O=C(NCc1cccc(C(F)(F)F)c1)Nc1cnc2ccc(Cl)cn2c1=O,,
> 100 µM,CCOC(=O)[C@H](Cc1ccccc1)NC(=O)Nc1cnc2ccccn2c1=O,,
70 µM,CC(C)N(Cc1ccccc1)C(=O)Nc1cnc2ccccn2c1=O,,
43 µM,O=C(NCc1cccc(F)c1)c1cnc2ccccn2c1=O,,
> 100 µM,O=C(NCc1ccc(C(F)(F)F)cc1)Nc1cnc2ccccn2c1=O,,
33 µM,O=C(Nc1cnc2ccccn2c1=O)OCc1cccc(F)c1,>3,> 100 µM
> 100 µM,O=C(Nc1cnc2ccc(Cl)cn2c1=O)OCc1cccc(F)c1,,
> 100 µM,CC(C)N(Cc1ccccc1)C(=O)Nc1cnc2ccc(Cl)cn2c1=O,,
> 100 µM,CC(C)C[C@@H](C#N)NC(=O)Nc1cnc2ccccn2c1=O,,
37 µM,O=C(NCc1ccc(C(F)(F)F)cc1)c1cnc2ccccn2c1=O,>5.4,> 200 µM
> 100 µM,O=C(c1cnc2ccccn2c1=O)N(Cc1ccccc1F)C1CC1,,

# The next lines start with the compound.
Structure (SMILES),IC50 [1],Ratio IC50 [2],IC50 [3]
O=C(NCc1ccc(C(F)(F)F)cc1)Nc1cnc2ccc(Cl)cn2c1=O,> 100 µM,,
COc1ccc(-c2ccc3ncc(C(=O)NCc4cccc(F)c4)c(=O)n3c2)cc1,> 100 µM,,
O=C(NCc1ccccc1C(F)(F)F)c1cnc2ccccn2c1=O,> 100 µM,,
O=C(NC1CCN(Cc2ccccc2)CC1)c1cnc2ccccn2c1=O,> 100 µM,,
CC(C)(C)OC(=O)N1CCN(C(=O)Nc2cnc3ccc(Cl)cn3c2=O)CC1,> 100 µM,,
O=C(NCCN1CCOCC1)c1cnc2ccccn2c1=O,> 100 µM,,
O=C(Nc1cnc2ccc(Cl)cn2c1=O)N1CCN(C(=O)c2ccco2)CC1,> 100 µM,,
O=C(Nc1cnc2ccccn2c1=O)OCc1ccc2c(c1)OCO2,> 100 µM,,
N#C[C@H](Cc1ccccc1)NC(=O)Nc1cnc2ccccn2c1=O,> 100 µM,,
O=C(NCc1cccs1)Nc1cnc2ccc(Cl)cn2c1=O,> 100 µM,,
O=C(Nc1cnc2ccc(Cl)cn2c1=O)OCc1ccccn1,> 100 µM,,
COc1ccc(CNC(=O)c2cnc3ccccn3c2=O)cc1,> 100 µM,,
COc1ccc(-c2ccc3ncc(C(=O)NCc4ccc(C(F)(F)F)cc4)c(=O)n3c2)cc1,> 100 µM,,
COc1ccc(C(C)NC(=O)c2cnc3ccccn3c2=O)cc1 (configuration not stated),> 100 µM,,
CCCCCOc1cccnc1NC(=O)c1cnc2ccccn2c1=O,> 100 µM,,
Cc1ccn2c(=O)c(C(=O)NCc3ccc(C(F)(F)F)cc3)cnc2c1,70 µM,>1.4,> 100 µM
Cc1ccn2c(=O)c(NC(=O)N(Cc3ccccc3)C(C)C)cnc2c1,> 100 µM,,
O=C(NCc1ccccc1C(F)(F)F)Nc1cnc2ccccn2c1=O,100 µM,,
O=C(NCc1cccc(C(F)(F)F)c1)c1cnc2ccccn2c1=O,65 µM,>3,> 200 µM
COc1ccc(-c2ccc3ncc(C(=O)NCC4CCCO4)c(=O)n3c2)cc1 (configuration not stated),100 µM,,
CC(C)C[C@H](NC(=O)Nc1cnc2ccccn2c1=O)C(N)=O,> 100 µM,,
O=C(NCc1ccc(F)cc1F)c1cnc2ccccn2c1=O,59 µM,>3.3,> 200 µM
O=C(Nc1ncccc1OCc1ccccc1)Nc1cnc2ccccn2c1=O,> 100 µM,,
O=C(Nc1ncccc1OCc1ccccc1)c1cnc2ccccn2c1=O,100 µM,,
O=C(NCc1ccccc1C(F)(F)F)Nc1cnc2ccc(Cl)cn2c1=O,> 100 µM,,
O=C(NC1CC1)c1cccnc1N1CCN(C(=O)Nc2cnc3ccccn3c2=O)CC1,> 100 µM,,
COCCNC(=O)Nc1cnc2ccc(Cl)cn2c1=O,> 100 µM,,
O=C(NCCC(c1ccccc1)c1ccccc1)Nc1cnc2ccccn2c1=O,> 100 µM,,
Cc1noc(C)c1NC(=O)c1cnc2ccccn2c1=O,> 100 µM,,
